Assay results as given in ChEMBL document CHEMBL3351764, “Design, synthesis and biological activity of flavonoid derivatives as selective agonists for neuromedin U 2 receptor” (Bioorg Med Chem, 2014).
Calls of active or inactive are those of the source. The rule behind the calls is not given here.

What was measured:
Neuromedin-U receptor 2 = Neuromedin-U receptor 2 (Homo sapiens, UniProt Q9GZQ4); assay: Agonist activity at human NMU2R transfected in HEK293 cells after 7 hrs by luciferase reporter gene assay; assay type: cell-based
Summary of the method: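 HEK-293 cells were stably co-transfected with a reporter gene construct and human NMU2R cDNA in pcDNA3.1(+), maintained under G418 selection at 37 °C in 5% CO2, then seeded and incubated overnight. Compounds were added at various concentrations for 7 h at 37 °C, followed by Bright-Glo luciferase read-out. Forskolin and NMU served as positive controls. EC50 was fitted by four-parameter logistic regression; means ± SEM of three independent experiments.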

[1] = molecular target: Melanocyte-stimulating hormone receptor (Homo sapiens) (UniProt Q01726); assay: Agonist activity at human MC1 receptor at 100 uM to 5 mM
[2] = molecular target: Melanocortin receptor 3 (Homo sapiens) (UniProt P41968); assay: Agonist activity at human MC3 receptor at 100 uM to 5 mM
[3] = molecular target: Melanocortin receptor 4 (Homo sapiens) (UniProt P32245); assay: Agonist activity at human MC4 receptor at 100 uM to 5 mM
[4] = molecular target: Melanocyte-stimulating hormone receptor (Mus musculus) (UniProt Q01727); assay: Agonist activity at mouse MC1 receptor at 100 uM to 5 mM
[5] = molecular target: Melanocortin receptor 3 (Mus musculus) (UniProt P33033); assay: Agonist activity at mouse MC3 receptor at 100 uM to 5 mM
[6] = molecular target: T1, Neuromedin-U receptor 1 (Homo sapiens) (UniProt Q9HB89); assay: Agonist activity at human NMU1 receptor at 100 uM to 5 mM
T1 sequence (whole entry): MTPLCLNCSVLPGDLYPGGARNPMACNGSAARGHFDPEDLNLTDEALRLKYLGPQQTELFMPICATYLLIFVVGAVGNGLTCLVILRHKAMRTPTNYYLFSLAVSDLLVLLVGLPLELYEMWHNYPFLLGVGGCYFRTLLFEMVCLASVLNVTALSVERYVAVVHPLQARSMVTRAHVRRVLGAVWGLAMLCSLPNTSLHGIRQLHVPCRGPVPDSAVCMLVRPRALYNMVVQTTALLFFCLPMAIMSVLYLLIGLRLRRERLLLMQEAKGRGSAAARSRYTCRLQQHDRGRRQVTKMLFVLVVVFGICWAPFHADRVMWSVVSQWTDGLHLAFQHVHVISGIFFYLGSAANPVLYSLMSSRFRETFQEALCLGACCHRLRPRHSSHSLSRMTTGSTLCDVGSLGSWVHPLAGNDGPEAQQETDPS

[7] = molecular target: T2, Orexin receptor type 2 (Homo sapiens) (UniProt O43614); assay: Agonist activity at human orexin 2 receptor at 100 uM to 5 mM
T2 sequence (whole entry): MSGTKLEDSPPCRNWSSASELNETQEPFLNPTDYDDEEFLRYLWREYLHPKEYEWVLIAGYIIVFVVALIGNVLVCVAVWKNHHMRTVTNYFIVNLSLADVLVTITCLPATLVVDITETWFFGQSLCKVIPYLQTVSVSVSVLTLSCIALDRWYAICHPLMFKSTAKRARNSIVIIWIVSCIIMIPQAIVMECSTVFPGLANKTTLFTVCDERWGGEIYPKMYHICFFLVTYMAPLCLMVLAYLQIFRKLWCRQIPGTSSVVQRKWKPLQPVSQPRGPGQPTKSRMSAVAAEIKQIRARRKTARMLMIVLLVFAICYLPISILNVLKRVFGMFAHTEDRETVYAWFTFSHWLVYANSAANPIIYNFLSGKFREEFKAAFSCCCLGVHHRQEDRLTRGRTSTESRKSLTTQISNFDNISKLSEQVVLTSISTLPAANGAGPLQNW

[8] = molecular target: T3, Muscarinic acetylcholine receptor M1 (Homo sapiens) (UniProt P11229); assay: Agonist activity at human M1 receptor at 100 uM to 5 mM
T3 sequence (whole entry): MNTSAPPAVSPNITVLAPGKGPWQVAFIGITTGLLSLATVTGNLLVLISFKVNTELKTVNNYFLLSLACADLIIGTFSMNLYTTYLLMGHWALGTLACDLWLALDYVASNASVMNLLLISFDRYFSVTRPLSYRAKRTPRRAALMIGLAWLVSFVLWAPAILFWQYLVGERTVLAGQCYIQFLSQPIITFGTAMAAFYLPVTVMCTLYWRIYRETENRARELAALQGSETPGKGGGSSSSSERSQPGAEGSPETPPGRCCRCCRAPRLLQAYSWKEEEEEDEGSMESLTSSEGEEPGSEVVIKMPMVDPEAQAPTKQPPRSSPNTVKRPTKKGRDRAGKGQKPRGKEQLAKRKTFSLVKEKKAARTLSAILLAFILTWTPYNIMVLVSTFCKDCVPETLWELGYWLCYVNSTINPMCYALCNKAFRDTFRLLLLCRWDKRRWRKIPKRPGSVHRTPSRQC

[9] = molecular target: D(1A) dopamine receptor (Homo sapiens) (UniProt P21728); assay: Agonist activity at human D1 receptor at 100 uM to 5 mM
[10] = molecular target: T4, Adenosine receptor A1 (Homo sapiens) (UniProt P30542); assay: Agonist activity at human A1 receptor at 100 uM to 5 mM
T4 sequence (whole entry): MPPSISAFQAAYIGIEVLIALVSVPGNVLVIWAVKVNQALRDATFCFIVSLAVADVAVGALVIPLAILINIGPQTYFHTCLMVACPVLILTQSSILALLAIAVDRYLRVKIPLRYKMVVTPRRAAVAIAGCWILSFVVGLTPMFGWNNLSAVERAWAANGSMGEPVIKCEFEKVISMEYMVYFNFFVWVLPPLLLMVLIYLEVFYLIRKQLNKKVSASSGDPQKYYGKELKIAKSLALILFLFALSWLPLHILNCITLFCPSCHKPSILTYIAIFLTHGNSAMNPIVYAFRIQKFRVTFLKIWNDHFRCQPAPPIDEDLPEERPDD

[11] = molecular target: Adenosine receptor A2a (Homo sapiens) (UniProt P29274); assay: Agonist activity at human A2a receptor at 100 uM to 5 mM
[12] = molecular target: T5, C5a anaphylatoxin chemotactic receptor 1 (Homo sapiens) (UniProt P21730); assay: Agonist activity at human C5a receptor at 100 uM to 5 mM
T5 sequence (whole entry): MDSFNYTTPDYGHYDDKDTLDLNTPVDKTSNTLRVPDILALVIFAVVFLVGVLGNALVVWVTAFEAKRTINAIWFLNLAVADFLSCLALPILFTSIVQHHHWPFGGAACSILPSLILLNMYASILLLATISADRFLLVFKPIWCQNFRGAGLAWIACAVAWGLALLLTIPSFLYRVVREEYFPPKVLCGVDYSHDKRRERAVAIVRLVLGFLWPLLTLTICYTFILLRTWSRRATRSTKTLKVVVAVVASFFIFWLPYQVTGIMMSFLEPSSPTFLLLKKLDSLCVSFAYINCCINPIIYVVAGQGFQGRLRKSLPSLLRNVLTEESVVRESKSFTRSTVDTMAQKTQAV

[13] = molecular target: Glucagon receptor (Homo sapiens) (UniProt P47871); assay: Agonist activity at human Glu receptor at 100 uM to 5 mM
Glucagon receptor (Homo sapiens), sequence (P47871 whole entry): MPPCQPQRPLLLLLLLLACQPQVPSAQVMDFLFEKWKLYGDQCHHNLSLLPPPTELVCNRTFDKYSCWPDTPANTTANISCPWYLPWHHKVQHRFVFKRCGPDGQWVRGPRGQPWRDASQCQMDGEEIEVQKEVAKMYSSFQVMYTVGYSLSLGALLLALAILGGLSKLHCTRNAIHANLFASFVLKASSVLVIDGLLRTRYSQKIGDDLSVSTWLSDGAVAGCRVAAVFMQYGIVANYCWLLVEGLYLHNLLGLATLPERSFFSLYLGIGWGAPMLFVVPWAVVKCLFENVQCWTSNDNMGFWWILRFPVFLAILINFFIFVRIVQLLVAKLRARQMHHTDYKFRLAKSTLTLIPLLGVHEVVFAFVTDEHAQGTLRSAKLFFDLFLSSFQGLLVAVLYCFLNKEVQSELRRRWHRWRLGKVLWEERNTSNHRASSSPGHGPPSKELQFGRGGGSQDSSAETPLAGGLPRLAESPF

Melanocyte-stimulating hormone receptor (Homo sapiens), sequence (Q01726 whole entry, looked up): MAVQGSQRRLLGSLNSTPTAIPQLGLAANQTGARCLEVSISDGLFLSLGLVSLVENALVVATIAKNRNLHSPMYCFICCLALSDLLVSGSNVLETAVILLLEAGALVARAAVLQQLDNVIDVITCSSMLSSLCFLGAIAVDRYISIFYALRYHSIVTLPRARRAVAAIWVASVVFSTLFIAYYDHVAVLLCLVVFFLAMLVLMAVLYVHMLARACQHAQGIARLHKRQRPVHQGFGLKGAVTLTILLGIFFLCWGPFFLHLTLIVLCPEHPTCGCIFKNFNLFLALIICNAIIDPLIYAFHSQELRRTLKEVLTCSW
Neuromedin-U receptor 2, sequence (Q9GZQ4 whole entry): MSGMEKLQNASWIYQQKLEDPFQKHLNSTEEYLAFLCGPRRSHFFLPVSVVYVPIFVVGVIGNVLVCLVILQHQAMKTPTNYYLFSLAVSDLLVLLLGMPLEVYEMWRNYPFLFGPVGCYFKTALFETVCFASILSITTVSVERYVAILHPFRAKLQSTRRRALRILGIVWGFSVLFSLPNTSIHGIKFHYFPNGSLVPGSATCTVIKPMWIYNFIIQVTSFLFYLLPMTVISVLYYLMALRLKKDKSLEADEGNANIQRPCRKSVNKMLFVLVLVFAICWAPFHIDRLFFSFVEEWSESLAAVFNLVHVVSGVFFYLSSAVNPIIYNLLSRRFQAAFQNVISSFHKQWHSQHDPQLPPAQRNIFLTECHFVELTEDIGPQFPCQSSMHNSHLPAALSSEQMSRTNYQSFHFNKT
Adenosine receptor A2a (Homo sapiens), sequence (P29274 whole entry): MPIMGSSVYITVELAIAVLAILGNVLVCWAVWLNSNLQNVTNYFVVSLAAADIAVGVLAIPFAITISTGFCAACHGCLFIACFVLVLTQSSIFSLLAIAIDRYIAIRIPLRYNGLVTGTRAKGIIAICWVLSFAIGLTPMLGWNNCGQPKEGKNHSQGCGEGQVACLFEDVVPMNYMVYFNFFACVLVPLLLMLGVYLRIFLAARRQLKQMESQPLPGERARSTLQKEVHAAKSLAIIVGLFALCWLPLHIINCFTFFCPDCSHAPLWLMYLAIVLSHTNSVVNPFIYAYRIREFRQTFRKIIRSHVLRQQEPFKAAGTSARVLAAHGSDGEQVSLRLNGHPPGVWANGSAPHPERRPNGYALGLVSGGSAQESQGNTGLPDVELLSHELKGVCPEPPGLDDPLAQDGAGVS
Melanocortin receptor 4 (Homo sapiens), sequence (P32245 whole entry): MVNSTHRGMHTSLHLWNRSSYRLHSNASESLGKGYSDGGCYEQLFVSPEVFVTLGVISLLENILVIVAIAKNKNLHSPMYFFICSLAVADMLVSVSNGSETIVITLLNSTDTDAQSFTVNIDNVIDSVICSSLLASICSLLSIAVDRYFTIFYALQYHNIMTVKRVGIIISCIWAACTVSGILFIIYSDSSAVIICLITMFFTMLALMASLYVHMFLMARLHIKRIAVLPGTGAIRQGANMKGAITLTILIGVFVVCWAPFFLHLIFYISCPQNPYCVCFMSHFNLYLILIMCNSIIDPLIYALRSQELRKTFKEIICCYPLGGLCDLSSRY
D(1A) dopamine receptor (Homo sapiens), sequence (P21728 whole entry): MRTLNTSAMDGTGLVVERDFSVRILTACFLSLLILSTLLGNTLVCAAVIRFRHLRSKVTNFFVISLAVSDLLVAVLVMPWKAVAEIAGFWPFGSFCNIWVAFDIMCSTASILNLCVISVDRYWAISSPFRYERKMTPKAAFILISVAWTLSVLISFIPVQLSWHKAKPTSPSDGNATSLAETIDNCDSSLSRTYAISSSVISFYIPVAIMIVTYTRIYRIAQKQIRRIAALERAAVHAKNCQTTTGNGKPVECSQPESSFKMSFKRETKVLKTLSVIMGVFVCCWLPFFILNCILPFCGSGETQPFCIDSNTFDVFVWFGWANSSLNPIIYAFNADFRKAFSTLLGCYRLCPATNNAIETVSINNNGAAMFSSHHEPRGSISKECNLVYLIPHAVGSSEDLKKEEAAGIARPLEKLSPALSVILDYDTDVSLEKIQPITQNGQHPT
Melanocyte-stimulating hormone receptor (Mus musculus), sequence (Q01727 whole entry, looked up): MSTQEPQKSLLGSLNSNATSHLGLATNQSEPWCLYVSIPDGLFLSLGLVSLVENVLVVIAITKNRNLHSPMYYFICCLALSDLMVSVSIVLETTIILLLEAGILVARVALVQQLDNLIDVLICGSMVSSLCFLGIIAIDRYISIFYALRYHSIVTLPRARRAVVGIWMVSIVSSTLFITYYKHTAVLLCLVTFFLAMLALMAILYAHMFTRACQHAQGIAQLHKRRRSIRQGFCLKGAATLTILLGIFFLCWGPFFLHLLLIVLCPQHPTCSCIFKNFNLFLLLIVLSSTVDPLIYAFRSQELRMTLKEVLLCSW
Melanocortin receptor 3 (Homo sapiens), sequence (P41968 whole entry): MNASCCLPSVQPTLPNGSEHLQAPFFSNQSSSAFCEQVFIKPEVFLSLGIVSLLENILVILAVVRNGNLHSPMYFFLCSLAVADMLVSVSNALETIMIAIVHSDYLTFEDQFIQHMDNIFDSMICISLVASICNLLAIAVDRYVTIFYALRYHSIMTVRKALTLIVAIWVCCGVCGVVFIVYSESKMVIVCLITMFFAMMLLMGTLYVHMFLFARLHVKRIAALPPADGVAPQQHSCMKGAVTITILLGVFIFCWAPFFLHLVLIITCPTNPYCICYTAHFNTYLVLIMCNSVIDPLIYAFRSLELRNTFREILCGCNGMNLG
Melanocortin receptor 3 (Mus musculus), sequence (P33033 whole entry): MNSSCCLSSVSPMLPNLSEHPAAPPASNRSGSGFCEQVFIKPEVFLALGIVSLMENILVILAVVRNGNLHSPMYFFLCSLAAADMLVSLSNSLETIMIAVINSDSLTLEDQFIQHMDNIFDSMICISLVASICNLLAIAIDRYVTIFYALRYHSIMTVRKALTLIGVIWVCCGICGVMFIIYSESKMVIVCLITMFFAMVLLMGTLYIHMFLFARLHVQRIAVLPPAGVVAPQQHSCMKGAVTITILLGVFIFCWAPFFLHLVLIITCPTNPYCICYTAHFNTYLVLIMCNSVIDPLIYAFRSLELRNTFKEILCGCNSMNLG

| EC50 (Neuromedin-U receptor 2; hek293) | Activity [1] | Activity [2] | Activity [3] | Activity [4] | Activity [5] | Activity [6] | Activity [7] | Activity [8] | Activity [9] | Activity [10] | Activity [11] | Activity [13] | EC50 (Neuromedin-U receptor 2; read-out: EC50) | Structure (SMILES) | Activity [12] |
| --- | --- | --- | --- | --- | --- | --- | --- | --- | --- | --- | --- | --- | --- | --- | --- |
| Not Active | inactive | inactive | inactive | inactive | inactive | inactive | inactive | inactive | inactive | inactive | inactive | inactive |  | CCOC(=O)COc1c(-c2cc(Br)ccc2F)oc2ccccc2c1=O | inactive |
|  | inactive | inactive | inactive | inactive | inactive | inactive | inactive | inactive | inactive | inactive | inactive | inactive | 31.1 µM | O=c1c(O)c(-c2cccc(Cl)c2F)oc2ccccc12 | inactive |
| Not Active | inactive | inactive | inactive | inactive | inactive | inactive | inactive | inactive | inactive | inactive | inactive | inactive |  | CCN(CC)c1ccc(-c2oc3ccccc3c(=O)c2O)cc1 | inactive |
| Not Active | inactive | inactive | inactive | inactive | inactive | inactive | inactive | inactive | inactive | inactive | inactive | inactive |  | COc1c(-c2cc(Br)ccc2F)oc2ccccc2c1=O | inactive |
|  | inactive | inactive | inactive | inactive | inactive | inactive | inactive | inactive | inactive | inactive | inactive | inactive | 73 µM | O=c1c(O)c(-c2ccc(Br)cc2F)oc2ccccc12 | inactive |
| Not Active | inactive | inactive | inactive | inactive | inactive | inactive | inactive | inactive | inactive | inactive | inactive | inactive |  | COc1cc(-c2oc3ccccc3c(=O)c2O)ccc1O | inactive |
| Not Active | inactive | inactive | inactive | inactive | inactive | inactive | inactive | inactive | inactive | inactive | inactive | inactive |  | O=c1cc(-c2ccc(Cl)cc2Cl)oc2ccccc12 | inactive |
| Not Active | inactive | inactive | inactive | inactive | inactive | inactive | inactive | inactive | inactive | inactive | inactive | inactive |  | COc1ccc(C2C=Cc3ccccc3O2)cc1O (racemic) | inactive |
| Not Active | inactive | inactive | inactive | inactive | inactive | inactive | inactive | inactive | inactive | inactive | inactive | inactive |  | O=c1c(O)c(-c2c(F)cccc2Cl)oc2ccccc12 | inactive |
| Not Active | inactive | inactive | inactive | inactive | inactive | inactive | inactive | inactive | inactive | inactive | inactive | inactive |  | O=c1c(O)c(-c2c(F)ccc(F)c2Cl)oc2ccccc12 | inactive |
|  | inactive | inactive | inactive | inactive | inactive | inactive | inactive | inactive | inactive | inactive | inactive | inactive | 47 µM | O=c1c(OCCO)c(-c2cc(Br)ccc2F)oc2ccccc12 | inactive |
